What was measured:
[1] = test system: Mycolicibacterium smegmatis; assay: Antibiofilm activity against Mycobacterium smegmatis mc2 155 ATCC 700084 assessed as dispersion of preformed biofilms measured after 24 hrs by crystal violet reporter assay; format: functional, organism-based; conditions: MC2 155 ATCC 700084, 24 h
How it was run: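 Cultures (48 h) diluted to 0.01 in M9 minimal salts with glucose, MgSO4 and CaCl2 in PVC plates. Biofilm grown stationary at 37 °C for 48 h, washed, then fresh medium with compound added for 24 h at 37 °C. Stained with 0.1% crystal violet 30 min, solubilised in 95% ethanol, OD540 read. Media blanks subtracted. Dispersion calculated against untreated biofilm wells. At least three repeats.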

[2] = test system: Mycolicibacterium smegmatis; assay: Antibiofilm activity against Mycobacterium smegmatis mc2 155 ATCC 700084 assessed as inhibition of biofilm formation measured after 24 hrs by crystal violet reporter assay; format: functional, organism-based; conditions: MC2 155 ATCC 700084, 24 h
[3] = test system: Mycolicibacterium smegmatis; assay: Potentiation of Ampicillin-induced antibacterial activity against Mycobacterium smegmatis mc2 155 ATCC 700084 assessed as Ampicillin MIC at 60 uM incubated for 48 hrs by alamarblue dye based broth microdilution method (reference value: 128 ug/ml); format: functional
How it was run: (§1)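 Inoculum from 48 h cultures set to 5 x 10^5 CFU/mL in 7H9 + ADC and pre-dosed with compound from DMSO stock at fixed concentration. β-lactam two-fold serially diluted from top concentration, with an antibiotic-only control series. Stationary 37 °C for 48 h, then alamarBlue for 8 h. MIC is the lowest blue (non-viable) well. Fold reduction is relative to the antibiotic-only MIC. Duplicates, at least two repeats.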

[4] = test system: Mycolicibacterium smegmatis; assay: Potentiation of Ceftazidime-induced antibacterial activity against Mycobacterium smegmatis mc2 155 ATCC 700084 assessed as Ceftazidime MIC at 60 uM incubated for 48 hrs by alamarblue dye based broth microdilution method (reference value: 512 ug/ml); format: functional; how it was run: as §1
[5] = test system: Mycolicibacterium smegmatis; assay: Potentiation of Ceftazidime-induced antibacterial activity against Mycobacterium smegmatis mc2 155 ATCC 700084 assessed as fold reduction in Ceftazidime MIC at 60 uM incubated for 48 hrs by alamarblue dye based broth microdilution method; format: functional; how it was run: as §1
[6] = test system: Mycolicibacterium smegmatis; assay: Potentiation of Cefoxitin-induced antibacterial activity against Mycobacterium smegmatis mc2 155 ATCC 700084 assessed as Cefoxitin MIC at 60 uM incubated for 48 hrs by alamarblue dye based broth microdilution method (reference value: 16 ug/ml); format: functional; how it was run: as §1
[7] = test system: Mycolicibacterium smegmatis; assay: Potentiation of oxacillin-induced antibacterial activity against Mycobacterium smegmatis mc2 155 ATCC 700084 assessed as fold reduction in oxacillin MIC at 60 uM incubated for 48 hrs by alamarblue dye based broth microdilution method; format: functional; how it was run: as §1
[8] = test system: Mycolicibacterium smegmatis; assay: Antibacterial activity against Mycobacterium smegmatis mc2 155 ATCC 700084 assessed as inhibition of bacterial growth incubated for 48 hrs by alamarblue dye based broth microdilution method; format: functional
How it was run: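 Inoculum from 48 h cultures set to 5 x 10^5 CFU/mL in 7H9 + ADC. Compound in DMSO two-fold serially diluted from 200 µM top concentration. Stationary 37 °C for 48 h, then alamarBlue for 8 h at 37 °C. MIC is the lowest concentration with no viable bacteria (blue, not pink). Duplicate wells, at least two independent repeats.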

[9] = test system: Mycolicibacterium smegmatis; assay: Potentiation of Cefotaxime-induced antibacterial activity against Mycobacterium smegmatis mc2 155 ATCC 700084 assessed as fold reduction in Cefotaxime MIC at 60 uM incubated for 48 hrs by alamarblue dye based broth microdilution method; format: functional; how it was run: as §1
[10] = test system: Mycolicibacterium smegmatis; assay: Potentiation of Cefoxitin-induced antibacterial activity against Mycobacterium smegmatis mc2 155 ATCC 700084 assessed as fold reduction in Cefoxitin MIC at 60 uM incubated for 48 hrs by alamarblue dye based broth microdilution method; format: functional; how it was run: as §1
[11] = test system: Mycolicibacterium smegmatis; assay: Potentiation of Oxacillin-induced antibacterial activity against Mycobacterium smegmatis mc2 155 ATCC 700084 assessed as Oxacillin MIC at 60 uM incubated for 48 hrs by alamarblue dye based broth microdilution method (Rvb =512 ug/ml); format: functional; how it was run: as §1
[12] = test system: Mycolicibacterium smegmatis; assay: Potentiation of Cefotaxime-induced antibacterial activity against Mycobacterium smegmatis mc2 155 ATCC 700084 assessed as Cefotaxime MIC at 60 uM incubated for 48 hrs by alamarblue dye based broth microdilution method (reference value: 128 ug/ml); format: functional; how it was run: as §1
[13] = test system: Mycolicibacterium smegmatis; assay: Potentiation of Ampicillin-induced antibacterial activity against Mycobacterium smegmatis mc2 155 ATCC 700084 assessed as fold reduction in Ampicillin MIC at 60 uM incubated for 48 hrs by alamarblue dye based broth microdilution method; format: functional; how it was run: as §1

SMILES | EC50 [1] | IC50 [2] | MIC [3] | MIC [4] | fold change (FC) [5] | MIC [6] | fold change (FC) [7] | MIC [8] | fold change (FC) [9] | fold change (FC) [10] | MIC [11] | MIC [12] | fold change (FC) [13]
Nc1nccc(-c2c[nH]c3cccc(Br)c23)n1 | > 50 µM | > 50 µM | – | – | – | – | – | – | – | – | – | – | –
Nc1nccc(-c2c[nH]c3c(Br)cccc23)n1 | > 50 µM | 26 µM | – | – | – | – | – | – | – | – | – | – | –
Nc1nccc(-c2c[nH]c3ccc(Cl)cc23)n1 | > 50 µM | 18.3 µM | – | – | – | – | – | – | – | – | – | – | –
Nc1nccc(-c2c[nH]c3ccc(F)cc23)n1 | > 50 µM | 16 µM | – | – | – | – | – | – | – | – | – | – | –
Nc1nccc(-c2c[nH]c3cc(Cl)ccc23)n1 | > 50 µM | 26.6 µM | – | – | – | – | – | – | – | – | – | – | –
CCCn1cc(-c2ccnc(N)n2)c2cc(Br)ccc21 | > 50 µM | 15.1 µM | – | – | – | – | – | – | – | – | – | – | –
CCCn1cc(-c2ccnc(N)n2)c2ccc(I)cc21 | > 50 µM | > 50 µM | – | – | – | – | – | – | – | – | – | – | –
CCCCn1cc(-c2ccnc(N)n2)c2cc(Br)ccc21 | > 50 µM | 22.7 µM | – | – | – | – | – | – | – | – | – | – | –
Nc1nccc(-c2c[nH]c3cc(F)ccc23)n1 | > 50 µM | 21.6 µM | – | – | – | – | – | – | – | – | – | – | –
CC(C)Cn1cc(-c2ccnc(N)n2)c2ccc(Br)cc21 | > 50 µM | 50.4 µM | – | – | – | – | – | – | – | – | – | – | –
CNc1nccc(-c2c[nH]c3ccc(Br)cc23)n1 | 45 µM | 25.5 µM | 64 µg/mL | 512 µg/mL | 0 | 16 µg/mL | 2 | ≥ 200 µM | 2 | 0 | 256 µg/mL | 64 µg/mL | 2
CCn1cc(-c2ccnc(N)n2)c2cc(Br)ccc21 | > 50 µM | 37.1 µM | – | – | – | – | – | – | – | – | – | – | –
Nc1nccc(-c2c[nH]c3ccc(I)cc23)n1 | 28.1 µM | 13.1 µM | 128 µg/mL | 512 µg/mL | 0 | 16 µg/mL | 0 | ≥ 200 µM | 2 | 0 | 512 µg/mL | 64 µg/mL | 0
Cn1cc(-c2ccnc(N)n2)c2cc(Br)ccc21 | > 50 µM | 27.8 µM | 32 µg/mL | 64 µg/mL | 8 | 8 µg/mL | 2 | ≥ 200 µM | 8 | 2 | 256 µg/mL | 16 µg/mL | 4
CCn1cc(-c2ccnc(N)n2)c2ccc(Br)cc21 | > 50 µM | 39.1 µM | – | – | – | – | – | – | – | – | – | – | –
CCNc1nccc(-c2c[nH]c3ccc(Br)cc23)n1 | 39.3 µM | 14.2 µM | 64 µg/mL | 512 µg/mL | 0 | 16 µg/mL | 0 | ≥ 200 µM | 0 | 0 | 512 µg/mL | 128 µg/mL | 2
